In PMC11551477 (Pharmacology Research & Perspectives, 2024):
Like-named read-outs stand apart in the source and are kept apart here.

Legend:
[1] = healthy Japanese adult males, NCA; cited from earlier work
[2] = Integrated PopPK analysis; assay type: in vivo, human (Japanese pediatric patients and adult population)
How it was run: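 Plasma concentrations (2611 samples, 142 Japanese subjects) were pooled from six oral-dosing studies: pediatric patients aged 6–18 y on once-daily doses for 52 weeks, healthy adult males, and fed adults with normal, mild or moderately impaired renal function. Assays were LC–MS/MS (LLOQ 0.5 ng/mL) or HPLC (LLOQ 4 ng/mL). Points with |CWRES| >6 were excluded. Model: linear two-compartment, first-order absorption with lag and first-order elimination. Covariate selection was forward (p<.05) then backward (p<.01), with condition number ≤1000. Evaluation used bootstrap and pc-VPC.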

[3] = cited from earlier work
[4] = system: hyperuricemia including gout; settings: pediatric patients weighing <40 kg and ≥40 kg; cited from earlier work
[5] = standard NCA analysis; cited from earlier work
[6] = Post hoc estimates of steady-state PK parameters from the PopPK final model; assay type: in vivo, human (Japanese pediatric patients and adult population); settings: for CLss/F (apparent total body clearance at steady state) / Dose‐normalized AUCτ,ss / Dose‐normalized C max,ss: fed, mean ± SD
How it was run: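 Steady-state parameters were derived by post hoc estimation from the final PopPK model, assuming each study's dose given once daily to fed subjects. Pediatric estimates used the original maintenance doses: 20 mg for <40 kg and 40 mg for ≥40 kg. CL/F was also expressed per body weight. Outputs were CLss/F, Cmax,ss and AUCτ,ss, compared with the adult population.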

[7] = system: plasma protein (mainly albumin); settings: binds mainly to albumin; cited from earlier work
[8] = 20 mg repeated, fed, NCA, cited from earlier work
[9] = cited from earlier work; remark: listed apart in the source
[10] = fed vs fasted, present PopPK analysis
[11] = final PopPK model, fixed effect
[12] = adult population (n = 113), 10–160 mg once daily
[13] = pediatric patients <40 kg (n = 10), 20 mg once daily
[14] = pediatric patients weighing <40 kg vs adult population
[15] = pediatric patients weighing ≥40 kg vs adult population
[16] = pediatric patients ≥40 kg (n = 19), 40 mg once daily
[17] = mild dysfunction group (CLCr-based)
[18] = moderate renal dysfunction group (CLCr-based)

Between-subject variability of CL/F, CV (%) ([2]; CV = SQRT(EXP(ω^2)–1) × 100): 26.2%
Between-subject variability of Ka, CV (%) ([2]; CV = SQRT(EXP(ω^2)–1) × 100): 306.3%
Between-subject variability of Q/F, CV (%) ([2]; CV = SQRT(EXP(ω^2)–1) × 100): 71.3%
Between-subject variability of V2/F, CV (%) ([2]; CV = SQRT(EXP(ω^2)–1) × 100): 25.7%
Between-subject variability of V3/F, CV (%) ([2]; CV = SQRT(EXP(ω^2)–1) × 100): 54.4%
Residual variability, CV (%) ([2]; CV = σ × 100): 36.9%
ALAG1, Bootstrap Median ([2]; bootstrap, 1000 simulations): 0.438 h
ALAG1, Bootstrap parameter estimate Mean ± SE ([2]; bootstrap, 1000 simulations): 0.441 ± 0.0210 h
CL/F, Bootstrap Median ([2]; bootstrap, 1000 simulations): 6.52 L/h
CL/F, Bootstrap parameter estimate Mean ± SE ([2]; bootstrap, 1000 simulations): 6.52 ± 0.197 L/h
CLEGFR, Bootstrap Median ([2]; bootstrap, 1000 simulations): 0.326
CLEGFR, Bootstrap parameter estimate Mean ± SE ([2]; bootstrap, 1000 simulations): 0.326 ± 0.0586
CLWGT, Bootstrap Median ([2]; bootstrap, 1000 simulations): 0.580
CLWGT, Bootstrap parameter estimate Mean ± SE ([2]; bootstrap, 1000 simulations): 0.589 ± 0.130
F1 (FED), Bootstrap Median ([2]; bootstrap, 1000 simulations): 0.839
F1 (FED), Bootstrap parameter estimate Mean ± SE ([2]; bootstrap, 1000 simulations): 0.838 ± 0.0274
Ka, Bootstrap Median ([2]; bootstrap, 1000 simulations): 3.51 h⁻¹
Ka, Bootstrap parameter estimate Mean ± SE ([2]; bootstrap, 1000 simulations): 4.24 ± 2.78 h⁻¹
Q/F, Bootstrap Median ([2]; bootstrap, 1000 simulations): 1.79 L/h
Q/F, Bootstrap parameter estimate Mean ± SE ([2]; bootstrap, 1000 simulations): 1.78 ± 0.127 L/h
V2/F, Bootstrap Median ([2]; bootstrap, 1000 simulations): 19.4 L
V2/F, Bootstrap parameter estimate Mean ± SE ([2]; bootstrap, 1000 simulations): 19.4 ± 0.792 L
V3/F, Bootstrap Median ([2]; bootstrap, 1000 simulations): 15.6 L
V3/F, Bootstrap parameter estimate Mean ± SE ([2]; bootstrap, 1000 simulations): 15.5 ± 0.822 L
σ ^2, Bootstrap Median ([2]; bootstrap, 1000 simulations): 0.135
σ ^2, Bootstrap parameter estimate Mean ± SE ([2]; bootstrap, 1000 simulations): 0.135 ± 0.00823
ω Ka ^2, Bootstrap Median ([2]; bootstrap, 1000 simulations): 2.37
ω Ka ^2, Bootstrap parameter estimate Mean ± SE ([2]; bootstrap, 1000 simulations): 2.60 ± 0.908
ω Q/F ^2, Bootstrap Median ([2]; bootstrap, 1000 simulations): 0.409
ω Q/F ^2, Bootstrap parameter estimate Mean ± SE ([2]; bootstrap, 1000 simulations): 0.414 ± 0.0686
ω Q/F‐V3/F ^2, Bootstrap Median ([2]; bootstrap, 1000 simulations): 0.302
ω Q/F‐V3/F ^2, Bootstrap parameter estimate Mean ± SE ([2]; bootstrap, 1000 simulations): 0.304 ± 0.0507
ω V2/F ^2, Bootstrap Median ([2]; bootstrap, 1000 simulations): 0.0633
ω V2/F ^2, Bootstrap parameter estimate Mean ± SE ([2]; bootstrap, 1000 simulations): 0.0648 ± 0.0188
ω V3/F ^2, Bootstrap Median ([2]; bootstrap, 1000 simulations): 0.251
ω V3/F ^2, Bootstrap parameter estimate Mean ± SE ([2]; bootstrap, 1000 simulations): 0.254 ± 0.0511
Reduction of AUCτ,ss in the fed group [2, 10]: 16.2%
Reduction of C max,ss in the fed group [2, 10]: 16.2%
Reduction of relative bioavailability in the fed group [2, 10]: 16.2%
σ ^2 (exponential error), residual variability, Estimate ([2]; final PopPK model): 0.136
ω CL/F‐V2/F ^2 (covariance, correlation variability), Estimate ([2]; final PopPK model): 0.0483
ω Ka ^2 (between-subject variability), Estimate ([2]; final PopPK model): 2.34
ω Q/F ^2 (between-subject variability), Estimate ([2]; final PopPK model): 0.411
ω Q/F‐V3/F ^2 (covariance, correlation variability), Estimate ([2]; final PopPK model): 0.307
ω V2/F ^2 (between-subject variability), Estimate ([2]; final PopPK model): 0.0638
ω V3/F ^2 (between-subject variability), Estimate ([2]; final PopPK model): 0.259
ω CL/F ^2 (between-subject variability), Estimate ([2]; final PopPK model, exponential error model): 0.0662
ALAG1 (absorption lag time), Estimate [2, 11]: 0.437 h
Ka (first-order absorption rate constant), Estimate [2, 11]: 3.43 h⁻¹
CLWGT (covariate for effect of body weight on CL/F), Estimate ([2]; final PopPK model, power function exponent, centered at 60.6 kg): 0.584
CLEGFR (covariate for effect of eGFR on CL/F), Estimate ([2]; final PopPK model, power function exponent, centered at 98.6 mL/min/1.73 m^2): 0.324
Vd/F ([2]; human, plasma, oral): 19.4 L
CLss/F (apparent total body clearance at steady state) [6, 12]: 8.27 ± 2.00 L/h
Dose‐normalized AUCτ,ss [6, 12]: 128 ± 32 ng·h/mL/mg
Dose‐normalized C max,ss [6, 12]: 30.2 ± 10.6 ng/mL/mg
CLss/F (apparent total body clearance at steady state) [6, 13]: 4.28 ± 1.20 L/h
Dose‐normalized AUCτ,ss [6, 13]: 251 ± 72 ng·h/mL/mg
Dose‐normalized C max,ss [6, 13]: 42.7 ± 7.6 ng/mL/mg
CLss/F relative to the adult population [6, 14]: 0.52 fold
Dose‐normalized AUCτ,ss relative to the adult population [6, 14]: 1.96 fold
Dose‐normalized C max,ss relative to the adult population [6, 14]: 1.41 fold
CLss/F relative to the adult population [6, 15]: 0.80 fold
Dose‐normalized AUCτ,ss relative to the adult population [6, 15]: 1.38 fold
Dose‐normalized C max,ss relative to the adult population [6, 15]: 1.18 fold
CLss/F (apparent total body clearance at steady state) [6, 16]: 6.59 ± 2.45 L/h
Dose‐normalized AUCτ,ss [6, 16]: 176 ± 75 ng·h/mL/mg
Dose‐normalized C max,ss [6, 16]: 35.7 ± 10.4 ng/mL/mg
SMILES: Cc1nc(-c2ccc(OCC(C)C)c(C#N)c2)sc1C(=O)O [febuxostat]
AUCinf lower in the fed group than in the fasted group [1]: 18%
C max lower in the fed group than in the fasted group [1]: 28%
Solubility (in words) [3]: poorly soluble
Efficacy in pediatric patients compared with adults [4]: as effective
Tolerability in pediatric patients compared with adults [4]: well tolerated
Effect of sex on PK [5]: no notable effect
CL/F adjusted by body weight (post hoc estimate), males vs females ([6]; children or adults, Figure S2): no clear difference
Plasma protein binding rate [7]: approximately 99%
Increase of AUCτ,ss vs normal renal function group [8, 17]: 52.5%
Steady‐state plasma C max,ss vs normal renal function group [8, 17]: did not differ noticeably
Increase of AUCτ,ss vs normal renal function group [8, 18]: 67.6%
Increase of C max,ss vs normal renal function group [8, 18]: 25.5%
Eliminated as unchanged drug through the urine [9]: < 5%
